Test results reported in ChEMBL document CHEMBL5104177, “Discovery and Crystallographic Studies of Trisubstituted Piperazine Derivatives as Non-Covalent SARS-CoV-2 Main Protease Inhibitors with High Target Specificity and Low Toxicity” (J Med Chem, 2022).
pIC50: −log10 of the molar value. Values after ≈ are worked out from the molar mass of the structure shown.

Assays:
Cathepsin F = target: T1, Cathepsin F (Homo sapiens, UniProt Q9UBX1); assay: Inhibition of human Cathepsin F using Z-Phe-Arg-AMC as fluorogenic substrate incubated for 60 mins by FRET assay
T1 sequence (Q9UBX1 whole entry): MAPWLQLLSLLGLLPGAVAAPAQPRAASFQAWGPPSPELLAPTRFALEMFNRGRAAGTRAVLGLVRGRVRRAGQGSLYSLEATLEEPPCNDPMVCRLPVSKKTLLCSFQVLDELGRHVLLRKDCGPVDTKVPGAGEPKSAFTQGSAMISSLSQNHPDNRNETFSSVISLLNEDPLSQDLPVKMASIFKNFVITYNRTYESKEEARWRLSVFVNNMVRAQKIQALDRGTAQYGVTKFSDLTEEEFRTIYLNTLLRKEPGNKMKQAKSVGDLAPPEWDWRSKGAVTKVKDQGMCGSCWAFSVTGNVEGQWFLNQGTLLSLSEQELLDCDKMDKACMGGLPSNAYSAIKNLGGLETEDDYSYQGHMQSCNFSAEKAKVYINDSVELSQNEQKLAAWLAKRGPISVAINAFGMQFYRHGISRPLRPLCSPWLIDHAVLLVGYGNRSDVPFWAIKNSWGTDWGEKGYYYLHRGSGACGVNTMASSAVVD

SARS-CoV-2 [1] = assay: Antiviral activity against SARS-CoV-2 infected in Vero E6 cells assessed as inhibition of viral replication incubated for 25 to 26 hrs by EliSpot reader based analysis; type: functional, organism-based; conditions: Severe acute respiratory syndrome coronavirus 2, Vero C1008
How it was run: (§1)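 Antiviral assay in SARS-CoV-2-infected Vero E6 cells, with remdesivir and GC-376 as positive controls, n = 3 biological replicates, SD reported. The potency index is EC50(remdesivir)/EC50(test compound), both measured in this assay.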

[2] = Cytotoxicity against African green monkey Vero E6 cells assessed as reduction in cell viability incubated for 26 hrs by celltiter 96 aqueous non-radioactive cell proliferation assay; type: toxicity, cell-based, Vero C1008; conditions: chlorocebus sabaeus
How it was run: (§2)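 Cytotoxicity measured in Vero E6 cells run in parallel with the antiviral assay, n = 3 biological replicates, SD reported.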

Caspase-3 = target: T2, Caspase-3 (Homo sapiens, UniProt P42574); assay: Inhibition of human caspase-3 using Ac-Asp-Glu-Val-Asp-pNA as substrate incubated for 60 mins by FRET assay
T2 sequence (P42574 whole entry): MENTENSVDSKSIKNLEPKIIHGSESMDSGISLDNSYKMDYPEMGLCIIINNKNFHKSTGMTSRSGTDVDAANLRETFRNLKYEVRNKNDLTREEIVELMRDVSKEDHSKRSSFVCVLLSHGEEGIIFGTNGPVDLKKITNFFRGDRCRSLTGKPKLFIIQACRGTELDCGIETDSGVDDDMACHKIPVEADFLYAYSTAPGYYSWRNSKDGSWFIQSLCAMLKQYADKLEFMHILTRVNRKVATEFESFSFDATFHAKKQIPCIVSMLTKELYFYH

[3] = target: Replicase polyprotein 1ab (Severe acute respiratory syndrome coronavirus 2, UniProt P0DTD1); assay: Inhibition of SARS-CoV-2 main protease using MCA-AVLQSGFR-Lys(Dnp)-Lys-NH2 as fluorescent substrate preincubated for 10 mins followed by substrate addition and measured every 10 sec for 10 mins by FRET assay
Procathepsin L = Procathepsin L (Homo sapiens, UniProt P07711); assay: Inhibition of human Cathepsin L using Z-Leu-Arg-AMC as fluorogenic substrate incubated for 60 mins by FRET assay
Procathepsin L, sequence (P07711 whole entry): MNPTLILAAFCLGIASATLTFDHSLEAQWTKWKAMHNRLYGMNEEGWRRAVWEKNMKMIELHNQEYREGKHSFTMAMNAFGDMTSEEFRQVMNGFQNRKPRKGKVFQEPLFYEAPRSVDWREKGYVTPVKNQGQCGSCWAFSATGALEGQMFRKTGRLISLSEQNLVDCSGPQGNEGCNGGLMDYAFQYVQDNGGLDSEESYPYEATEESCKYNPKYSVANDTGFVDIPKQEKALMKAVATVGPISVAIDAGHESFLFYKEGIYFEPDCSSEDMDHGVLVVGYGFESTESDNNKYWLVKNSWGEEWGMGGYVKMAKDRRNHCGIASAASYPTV

Cathepsin K = target: T3, Cathepsin K (Homo sapiens, UniProt P43235); assay: Inhibition of human Cathepsin K using Ac-LR-AMC as fluorogenic substrate incubated for 60 mins by FRET assay
T3 sequence (P43235 whole entry): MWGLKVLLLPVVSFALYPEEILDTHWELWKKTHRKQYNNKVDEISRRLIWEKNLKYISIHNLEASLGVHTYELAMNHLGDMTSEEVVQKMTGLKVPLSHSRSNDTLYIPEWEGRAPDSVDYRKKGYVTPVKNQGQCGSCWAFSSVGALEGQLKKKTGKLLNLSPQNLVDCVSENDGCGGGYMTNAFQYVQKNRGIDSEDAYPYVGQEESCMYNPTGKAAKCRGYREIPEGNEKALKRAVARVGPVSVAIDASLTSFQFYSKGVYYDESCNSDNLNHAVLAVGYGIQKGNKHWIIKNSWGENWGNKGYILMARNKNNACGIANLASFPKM

Cathepsin B = Cathepsin B (Homo sapiens, UniProt P07858); assay: Inhibition of human Cathepsin B using Z-Leu-Arg-AMC as fluorogenic substrate incubated for 60 mins by FRET assay
[4] = Inhibition of SARS-CoV-1 main protease; parameters: species or system Severe acute respiratory syndrome-related coronavirus
How it was run: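 SARS-CoV-1 Mpro inhibition tested in addition to SARS-CoV-2 Mpro. Values are mean ± SD of three independent experiments.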

[5] = Microsomal stability in human liver microsomes assessed as intrinsic clearance at 1 uM preincubated for 10 mins followed by NADPH addition and measured upto 60 mins by LC-MS/MS analysis; type: ADME, Microsome; conditions: time < 70 min, read-out: CLH
[6] = Half life in Sprague-Dawley rat at 2 mg/kg, iv measured upto 24 hrs by LC-MS/MS analysis; type: ADME, organism-based; conditions: in vivo
How it was run: (§3)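 Single-dose pharmacokinetics in Sprague–Dawley rats: 2 mg/kg given i.v. or 10 mg/kg given orally, in separate arms. Plasma parameters were derived for each route. Oral bioavailability (F) was obtained from the two arms. Values are mean ± SD, n = 3.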

[7] = Tmax in Sprague-Dawley rat at 2 mg/kg, iv measured upto 24 hrs by LC-MS/MS analysis; type: ADME, organism-based; conditions: in vivo; how it was run: as §3
[8] = Cmax in Sprague-Dawley rat at 2 mg/kg, iv measured upto 24 hrs by LC-MS/MS analysis; type: ADME, organism-based; parameters: dose 2 mg/kg, time < 24 hrs, route iv; conditions: in vivo; how it was run: as §3
[9] = C0 in Sprague-Dawley rat at 2 mg/kg, iv measured upto 24 hrs by LC-MS/MS analysis; type: ADME, organism-based; conditions: in vivo; how it was run: as §3
[10] = AUC (0 to t) in Sprague-Dawley rat at 2 mg/kg, iv measured upto 24 hrs by LC-MS/MS analysis; type: ADME, organism-based; parameters: dose 2 mg/kg, time < 24 hrs, route iv; conditions: in vivo
[11] = AUC (0 to infinity) in Sprague-Dawley rat at 2 mg/kg, iv measured upto 24 hrs by LC-MS/MS analysis; type: ADME, organism-based; parameters: dose 2 mg/kg, time < 24 hrs, route iv; conditions: in vivo
[12] = Half life in Sprague-Dawley rat at 10 mg/kg, po measured upto 24 hrs by LC-MS/MS analysis; type: ADME, organism-based; conditions: in vivo; how it was run: as §3
[13] = MRT (0 to infinity) in Sprague-Dawley rat at 2 mg/kg, iv measured upto 24 hrs by LC-MS/MS analysis; type: ADME, organism-based; conditions: in vivo; how it was run: as §3
[14] = Clearance in Sprague-Dawley rat at 2 mg/kg, iv measured upto 24 hrs by LC-MS/MS analysis; type: ADME, organism-based; conditions: in vivo; how it was run: as §3
[15] = Tmax in Sprague-Dawley rat at 10 mg/kg, po measured upto 24 hrs by LC-MS/MS analysis; type: ADME, organism-based; conditions: in vivo; how it was run: as §3
[16] = Cmax in Sprague-Dawley rat at 10 mg/kg, po measured upto 24 hrs by LC-MS/MS analysis; type: ADME, organism-based; parameters: time < 24 hrs, dose 10 mg/kg, route po; conditions: in vivo; how it was run: as §3
[17] = AUC (0 to t) in Sprague-Dawley rat at 10 mg/kg, po measured upto 24 hrs by LC-MS/MS analysis; type: ADME, organism-based; parameters: dose 10 mg/kg, time < 24 hrs, route po; conditions: in vivo; how it was run: as §3
[18] = AUC (0 to infinity) in Sprague-Dawley rat at 10 mg/kg, po measured upto 24 hrs by LC-MS/MS analysis; type: ADME, organism-based; parameters: dose 10 mg/kg, time < 24 hrs, route po; conditions: in vivo; how it was run: as §3
[19] = MRT (0 to infinity) in Sprague-Dawley rat at 10 mg/kg, po measured upto 24 hrs by LC-MS/MS analysis; type: ADME, organism-based; conditions: in vivo; how it was run: as §3
[20] = Oral bioavailability in Sprague-Dawley rat at 10 mg/kg measured upto 24 hrs by LC-MS/MS analysis; type: ADME, organism-based; conditions: in vivo; how it was run: as §3
[21] = Kinetic solubility of the compound at pH 7.3; type: physicochemical; conditions: buffer, read-out: Kinetic_solubility
How it was run: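 Kinetic solubility measured in phosphate buffer at pH 7.3.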

[22] = Cytotoxicity against African green monkey Vero E6 cells assessed as reduction in cell viability; type: toxicity, cell-based; conditions: chlorocebus sabaeus; how it was run: as §2
SARS-CoV-2 [23] = assay: Potency index, ratio of remdesivir EC50 to test compound EC50 for Antiviral activity against SARS-CoV-2 infected in Vero E6 cells assessed as inhibition of viral replication incubated for 25 to 26 hrs by EliSpot reader based analysis; type: functional, Severe acute respiratory syndrome coronavirus 2; how it was run: as §1

CC(C)C[C@H](NC(=O)OCc1ccccc1)C(=O)N[C@@H](C[C@@H]1CCNC1=O)C(O)S(=O)(=O)O (stereo partly specified)
pIC50 (Cathepsin F): 7.13 | pIC50 (SARS-CoV-2 [1]): 6.70

CCC(CC)COC(=O)[C@H](C)N[P@](=O)(OC[C@H]1O[C@@](C#N)(c2ccc3c(N)ncnn23)[C@H](O)[C@@H]1O)Oc1ccccc1
pIC50 (SARS-CoV-2 [1]): 5.55

O=C(c1cc(=O)[nH]c(=O)[nH]1)N1CCN(c2ccc(Cl)c(Cl)c2)CC1
pIC50 (SARS-CoV-2 [1]): < 4.30 | CC50 at 26 h [2]: > 100 µM

O=C(NCc1cccs1)[C@@H]1CN(C(=O)c2cccnc2)CCN1c1ccc(Cl)c(Cl)c1
pIC50 (Caspase-3): 4.30 | pIC50 [3]: 9.40 | pIC50 (Procathepsin L): 4.30 | pIC50 (Cathepsin F): 4.30 | pIC50 (Cathepsin K): 4.30 | pIC50 (Cathepsin B): 4.30 | pIC50 (SARS-CoV-2 [1]): 5.96 | CC50 at 26 h [2]: > 100 µM | pIC50 [4]: 5.34 | CLint scaled at 1 µM [5]: 994 mL/min/kg | half-life [6]: 21.6 min | Tmax [7]: 4.8 min | Cmax [8]: 1310 ng/mL | C0 at 24 h [9]: 1760 ng/mL | AUC(0-t) at 24 h [10]: 627 ng·h/mL | AUC [11]: 637 ng·h/mL | half-life [12]: 104 min | MRT inf [13]: 24 min | clearance [14]: 52.3 mL/min/kg | Tmax [15]: 30 min | Cmax [16]: 74.6 ng/mL | AUC(0-t) at 24 h [17]: 235 ng·h/mL | AUC [18]: 230 ng·h/mL | MRT inf [19]: 147 min | F [20]: 72% | solubility kinetic [21]: 4.1 µg/mL (≈ 8.62 µM)

O=C(NCc1ccco1)[C@H]1CN(C(=O)c2cc(=O)[nH]c(=O)[nH]2)CCN1c1ccc(Cl)c(Cl)c1
pIC50 [3]: 8.53

O=c1[nH]cc(-c2cc(-c3cc(Cl)cc(OCc4ccccc4Cl)c3)c(=O)n(-c3cccnc3)c2)c(=O)[nH]1
CC50 [22]: 1.7 µM

O=C(NCc1ccco1)C1CN(C(=O)c2cc(=O)[nH]c(=O)[nH]2)CCN1Cc1ccc(Cl)cc1Cl (stereo unspecified)
pIC50 [3]: 9.23

Cn1cnc(Cn2c(=O)[nH]/c(=N\c3cc4cn(C)nc4cc3Cl)n(Cc3cc(F)c(F)cc3F)c2=O)n1
pIC50 (SARS-CoV-2 [1]): 6.43 | CC50 at 26 h [2]: > 100 µM

O=C(NCc1cccs1)[C@@H]1CN(C(=O)c2cncc3ccccc23)CCN1c1ccc(Cl)c(Cl)c1
pIC50 (Caspase-3): 4.30 | pIC50 [3]: 9.36 | pIC50 (Procathepsin L): 4.30 | pIC50 (Cathepsin F): 4.30 | pIC50 (Cathepsin K): 4.30 | pIC50 (Cathepsin B): 4.30 | pIC50 (SARS-CoV-2 [1]): 6.00 | CC50 at 26 h [2]: > 100 µM | Ratio (SARS-CoV-2 [23]): 2.8

O=C(NCc1cccs1)[C@@H]1CN(C(=O)c2cc(=O)[nH]c(=O)[nH]2)CCN1Cc1ccc(Cl)cc1Cl
pIC50 [3]: 9.36 | pIC50 (SARS-CoV-2 [1]): < 4.30 | CC50 at 26 h [2]: > 100 µM | pIC50 [4]: 5.89

O=C(NCc1ccco1)[C@@H]1CN(C(=O)c2cc(=O)[nH]c(=O)[nH]2)CCN1Cc1ccc(Cl)cc1Cl
pIC50 [3]: 9.32 | pIC50 [4]: 5.78

O=C(NCc1ccco1)[C@@H]1CN(C(=O)c2cc(=O)[nH]c(=O)[nH]2)CCN1c1ccc(Cl)c(Cl)c1
pIC50 [3]: 9.46 | pIC50 (SARS-CoV-2 [1]): < 4.30 | CC50 at 26 h [2]: > 100 µM | pIC50 [4]: 6.00

O=C(NCc1cccs1)C1CN(C(=O)c2cc(=O)[nH]c(=O)[nH]2)CCN1c1ccc(Cl)c(Cl)c1 (racemic)
pIC50 [3]: 9.21

O=C(NCc1ccco1)C1CN(C(=O)c2cc(=O)[nH]c(=O)[nH]2)CCN1c1ccc(Cl)c(Cl)c1 (racemic)
pIC50 [3]: 9.10

O=C(NCc1cccs1)[C@@H]1CN(C(=O)c2cc(=O)[nH]c(=O)[nH]2)CCN1c1ccc(Cl)c(Cl)c1 (racemic)
pIC50 [3]: 9.40 | pIC50 (SARS-CoV-2 [1]): < 4.30 | CC50 at 26 h [2]: > 100 µM | pIC50 [4]: 5.96
